Measurements as given in ChEMBL document CHEMBL1133682, “New arylpiperazine derivatives as antagonists of the human cloned 5-HT(4) receptor isoforms” (J Med Chem, 2000).

Tests used:
[1] = target: T1, 5-hydroxytryptamine receptor 4 (Homo sapiens, UniProt Q13639); test: Binding affinity was determined against cloned 5-hydroxytryptamine 4E receptor isoform expressed in C6 glial cells incubated with 0.2 nM [3H]GR-113808; assay type: cell-based
[2] = target: T1, 5-hydroxytryptamine receptor 4; test: Binding affinity was determined against cloned 5-hydroxytryptamine 4C receptor isoform expressed in COS-7 cells; assay type: cell-based
[3] = target: T1, 5-hydroxytryptamine receptor 4; test: ,Antagonism of stimulation of 5-hydroxytryptamine receptor on the L-type calcium current (I Ca) in isolated human atrial myocytes; assay type: functional, cell-based, Cardiac atrium
[4] = target: T1, 5-hydroxytryptamine receptor 4; test: Binding affinity was determined against cloned 5-hydroxytryptamine 4A receptor isoform expressed in COS-7 cells; assay type: cell-based
[5] = target: T1, 5-hydroxytryptamine receptor 4; test: Binding affinity was determined against cloned 5-hydroxytryptamine 4D receptor isoform expressed in COS-7 cells; assay type: cell-based
[6] = target: T1, 5-hydroxytryptamine receptor 4; test: Binding affinity was determined against cloned 5-hydroxytryptamine 4B receptor isoform expressed in COS-7 cells; assay type: cell-based
[7] = target: T1, 5-hydroxytryptamine receptor 4; test: Concentration required to produce half-maximal response against 5-hydroxytryptamine receptor on the L-type calcium current (I Ca) in isolated human atrial myocytes; assay type: cell-based, Cardiac atrium
In short: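 Whole-cell patch clamp on enzymatically dissociated human atrial myocytes, room temperature (19–25 °C); Cs-based internal, pCa 8.5; I_Ca at 0 mV every 8 s, peak minus current at end of 400-ms pulse.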

T1 sequence (Q13639 whole entry, canonical isoform): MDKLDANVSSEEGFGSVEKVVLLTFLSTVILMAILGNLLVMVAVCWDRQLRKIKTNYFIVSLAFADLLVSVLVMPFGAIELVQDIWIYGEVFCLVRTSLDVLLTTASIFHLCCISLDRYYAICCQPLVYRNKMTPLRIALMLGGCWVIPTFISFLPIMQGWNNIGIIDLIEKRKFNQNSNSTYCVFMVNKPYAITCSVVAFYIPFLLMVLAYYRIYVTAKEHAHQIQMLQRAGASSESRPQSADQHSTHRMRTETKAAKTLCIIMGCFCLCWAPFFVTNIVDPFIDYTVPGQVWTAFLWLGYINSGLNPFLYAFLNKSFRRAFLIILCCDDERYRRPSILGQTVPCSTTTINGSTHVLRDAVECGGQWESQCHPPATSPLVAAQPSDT

Ki [1] | SMILES | further results
1.4 nM | COc1cc(N)c(Cl)cc1C(=O)OCCN1CCN(c2cnccn2)CC1 | –
1 nM | COc1cc(N)c(Cl)cc1C(=O)OCCN1CCN(c2ncccn2)CC1 | Ki [2]: 2.47 nM; Kd [3]: 0.7 nM; Ki [4]: 3.5 nM; Ki [5]: 7.03 nM; Ki [6]: 8.1 nM; EC50 [7]: 4.5 nM
3.5 nM | COc1cc(N)c(Cl)cc1C(=O)OCCN1CCN(c2ccncc2)CC1 | –
14.3 nM | COc1cc(N)c(Cl)cc1C(=O)OCCN1CCN(c2ccccc2)CC1 | Ki [2]: 12.5 nM; Ki [4]: 23 nM; Ki [5]: 32 nM; Ki [6]: 55 nM
715 nM | COc1cc(N)c(Cl)cc1C(=O)OCCN1CCN(c2ccc(Cl)cc2)CC1 | –
296 nM | COc1cc(N)c(Cl)cc1C(=O)OCCN1CCN(c2ccccc2Cl)CC1 | –
9.8 nM | COc1cc(N)c(Cl)cc1C(=O)OCCN1CCN(c2cnc(Cl)nc2)CC1 | –
9.2 nM | COc1cc(N)c(Cl)cc1C(=O)OCCN1CCN(c2ccncn2)CC1 | –
2 nM | COc1cc(N)c(Cl)cc1C(=O)OCCN1CCN(c2ccc(Cl)nn2)CC1 | –
1.4 nM | COc1cc(N)c(Cl)cc1C(=O)OCCN1CCN(c2cccnn2)CC1 | –
1.5 nM | COc1cc(N)c(Cl)cc1C(=O)OCCN1CCN(c2ccccn2)CC1 | –
23.1 nM | COc1cc(N)c(Cl)cc1C(=O)OCCN1CCN(c2ccc(F)cc2)CC1 | –
3 nM | COc1cccc(N2CCN(CCOC(=O)c3cc(Cl)c(N)cc3OC)CC2)c1 | –
> 1000 nM | COc1cc(N)c(Cl)cc1C(=O)OCCN1CCN(C)CC1 | –
17.7 nM | COc1ccc(N2CCN(CCOC(=O)c3cc(Cl)c(N)cc3OC)CC2)cc1 | –

Further lines, the compound ahead of its results:

SMILES | Ki [1] | further results
COc1cc(N)c(Cl)cc1C(=O)OCCN1CCN(c2ccccc2OC)CC1 | 64 nM | –
CCOC(=O)N1CCN(CCOC(=O)c2cc(Cl)c(N)cc2OC)CC1 | 23 nM | –
COc1cc(N)c(Cl)cc1C(=O)OCCN1CCN(c2cccc3ccccc23)CC1 | > 1000 nM | –
COc1cc(N)c(Cl)cc1C(=O)OCCN1CCNCC1 | > 1000 nM | –
COc1cc(N)c(Cl)cc1C(=O)OCCN1CCN(C(=O)OC(C)(C)C)CC1 | > 1000 nM | –
COc1cc(N)c(Cl)cc1C(=O)OCCN1CCN(c2cccc(Cl)c2)CC1 | 162 nM | –
COc1cc(N)c(Cl)cc1C(=O)OCCCN1CCN(c2ccccc2)CC1 | 11.5 nM | –
COc1cc(N)c(Cl)cc1C(=O)OCCN1CCN(c2cccc(C(F)(F)F)c2)CC1 | 199 nM | –
Cn1cc(C(=O)OCC2CCN(CCNS(C)(=O)=O)CC2)c2ccccc21 | 0.1 nM | –
COc1cc(N)c(Cl)cc1C(=O)OCCN1CCN(Cc2ccccc2)CC1 | 240 nM | –
COc1cc(N)c(Cl)cc1C(=O)OCCN1CCN(c2ccccc2F)CC1 | 16.8 nM | –
